# Source: ChEMBL document CHEMBL1149843, “Antimicrobial triterpenoids from Vladimiria muliensis” (2008)
# Key:
# Assay type in all cases: functional
# Escherichia coli = assay: Antimicrobial activity against Escherichia coli by broth microdilution method
# How it was run: (§1)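 Bacteria were grown on MH agar at 37 °C for 24 h, then diluted to about 1 × 10^7 CFU/mL. Compounds were dissolved in DMSO. MIC was determined by broth microdilution as the lowest concentration with no growth by turbidity, with MTT absorbance read at 570 nm. Duplicates, repeated three times.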
# Candida albicans = assay: Antimicrobial activity against Candida albicans by broth microdilution method
# How it was run: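 C. albicans was grown on PDA agar at 28 °C for 48 h, then diluted to about 1 × 10^7 CFU/mL. Compounds were dissolved in DMSO. MIC was determined by broth microdilution as the lowest concentration with no growth by turbidity, with MTT absorbance read at 570 nm. Duplicates, repeated three times.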
# Pseudomonas aeruginosa = assay: Antimicrobial activity against Pseudomonas aeruginosa by broth microdilution method; how it was run: as §1
# Enterococcus faecalis = assay: Antimicrobial activity against Enterococcus faecalis by broth microdilution method; how it was run: as §1
# Bacillus cereus = assay: Antimicrobial activity against Bacillus cereus by broth microdilution method; how it was run: as §1
# Staphylococcus aureus = assay: Antimicrobial activity against Staphylococcus aureus by broth microdilution method; how it was run: as §1
SMILES,MIC (Escherichia coli) [µM],MIC (Candida albicans) [µM],MIC (Pseudomonas aeruginosa) [µM],MIC (Enterococcus faecalis) [µM],MIC (Bacillus cereus) [µM],MIC (Staphylococcus aureus) [µM]
C[C@H]1[C@H](C)CC[C@]2(C)CC=C3[C@](C)([C@H]12)[C@H]1O[C@H]1[C@@H]1[C@@]2(C)CC[C@H](O)C(C)(C)[C@@H]2CC[C@@]31C,36.3,36.3,36.3,36.3,72.7,72.7
C[C@H]1[C@H](C)CC[C@]2(CO)CC[C@]3(C)C(=CC[C@@H]4[C@@]5(C)CC[C@H](O)C(C)(C)[C@@H]5CC[C@]43C)[C@H]12 [UVAOL],142,283,283,142,283,70.1
C[C@H]1[C@H](C)CC[C@]2(C)CC[C@]3(C)C(=C[C@@H](O)[C@H]4[C@@]3(C)[C@H](O)C[C@@]35OO[C@@H](CC(=O)C3(C)C)[C@]45C)[C@H]12,31.9,31.9,31.9,31.9,63.8,14.9

# The remaining compounds from weak to strong by MIC (Escherichia coli), led by results:
MIC (Escherichia coli) [µM],MIC (Candida albicans) [µM],MIC (Pseudomonas aeruginosa) [µM],MIC (Enterococcus faecalis) [µM],MIC (Bacillus cereus) [µM],MIC (Staphylococcus aureus) [µM],SMILES
140,69.6,140,50,140,69.6,C[C@@H]1CC[C@]2(C)CC[C@]3(C)[C@@](O)(CC[C@@H]4[C@@]5(C)CC[C@H](O)C(C)(C)[C@@H]5CC[C@]43C)[C@]2(O)[C@H]1C
89.5,89.5,44.7,89.5,179,89.5,CO[C@@H]1C[C@@]2(C)[C@@H]3[C@@H](C)[C@H](C)CC[C@]3(C)CC[C@]2(C)C2=C1[C@@]1(C)CC[C@H](OC(C)=O)C(C)(C)[C@@H]1C[C@H]2O
70.4,70.4,70.4,35.2,70.4,35.2,C[C@H]1[C@H](C)CC[C@]2(C)CC[C@]3(C)C(=C[C@@H](O)[C@@H]4[C@@]5(C)CCC(=O)C(C)(C)[C@@H]5CC[C@]43C)[C@H]12
0.43,,0.43,0.86,0.86,0.43,CC1COc2c(N3CCN(C)CC3)c(F)cc3c(=O)c(C(=O)O)cn1c23 (stereo unspecified) [OFLOXACIN]
